In ChEMBL document CHEMBL1255572, “Novel pyrimidines as acid pump antagonists (APAs)” (Bioorg Med Chem Lett, 2010):
Counter-ions that a name gives are not always drawn.

Assay: Inhibition of H+/K+/ATPase
In short: (§1)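 Ion-leaky membrane vesicles enriched in H+/K+-ATPase prepared from pig stomach. Lyophilized vesicles in 5 mM Pipes/Tris pH 6.1 preincubated 5 min with compound at various concentrations. K+-containing or K+-free buffer then added, ATP substrate added, and incubated 30 min at 37 °C. Colorimetric reagent stopped the reaction and Pi was read at 620 nm. K+-stimulated activity is the difference between with and without K+. IC50 by Litchfield–Wilcoxon.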

Row | IC50 [µM] | Structure (SMILES)
1 | 1.76 | Cc1ccc2c(c1)CCN(c1nc(C(C)(C)c3ccc(F)cc3)nc(C)c1C)C2C (centres undefined)
2 | 1.63 | Cc1nc(Cc2ccc(F)cc2)nc(N2CCc3ccc(Cl)cc3C2C)c1C (centres undefined)
3 | 1.13 | Cc1ccc2c(c1)CCN(c1nc(C(F)c3ccc(F)cc3)nc(C)c1C)C2C (centres undefined)
4 | 0.61 | Cc1nc(Cc2ccc(F)cc2)nc(N2CC(C)c3ccccc3C2C)c1C (centres undefined)
5 | 1.99 | Cc1nc(Cc2ccc(F)cc2)nc(N2CCc3c(Cl)cccc3C2C)c1C (centres undefined)
6 | 0.7 | Cc1cccc2c1C(C)N(c1nc(Cc3ccc(F)cc3)nc(C)c1C)CC2 (centres undefined)
7 | 1.29 | Cc1ccc2c(c1)CCN(c1nc(C3(c4ccc(F)cc4)CC3)nc(C)c1C)C2C (centres undefined)
8 | 0.35 | Cc1nc(Nc2ccc(F)cc2)nc(N2CCc3ccccc3C2C)c1C (centres undefined) [REVAPRAZAN HYDROCHLORIDE]
9 | 1.12 | COc1ccc2c(c1)C(C)N(c1nc(C(=O)c3ccc(F)cc3)nc(C)c1C)CC2 (centres undefined)
10 | 0.94 | Cc1nc(Cc2ccc(F)cc2)nc(N2CCc3cc(Cl)ccc3C2C)c1C (centres undefined)
11 | 0.17 | COc1ccc2c(c1)CCN(c1nc(Cc3ccc(F)cc3)nc(C)c1C)C2C (centres undefined)
12 | 0.052 | COc1ccc2c(c1)C(C)N(c1nc(Cc3ccc(F)cc3)nc(C)c1C)CC2 (centres undefined)
13 | 0.3 | Cc1ccc2c(c1)C(C)N(c1nc(Cc3ccc(F)cc3)nc(C)c1C)CC2 (centres undefined)
14 | 1.91 | Cc1ccc2c(c1)CCN(c1nc(C(=O)c3ccc(F)cc3)nc(C)c1C)C2C (centres undefined)
15 | 1.24 | Cc1nc(Cc2ccc(F)cc2)nc(N2CCc3ccc(F)cc3C2C)c1C (centres undefined)
16 | 0.23 | Cc1ccc2c(c1)CCN(c1nc(Cc3ccc(F)cc3)nc(C)c1C)C2C (centres undefined)
17 | 1.51 | Cc1ccc2c(c1)CCN(c1nc(C(O)c3ccc(F)cc3)nc(C)c1C)C2C (centres undefined)

Assay: Inhibition of H+/K+/ATPase at 4 uM
In short: as §1

Row | inhibition [%] | Structure (SMILES)
18 | 1.4 | COc1ccc2c(c1)C(C)N(c1nc(C3(c4ccc(F)cc4)CC3)nc(C)c1C)CC2 (centres undefined)
19 | 34.2 | COc1ccc2c(c1)C(C)N(c1nc(C(C)(C)c3ccc(F)cc3)nc(C)c1C)CC2 (centres undefined)
